Test results reported in ChEMBL document CHEMBL3259728, “Design, synthesis and biological evaluation of some novel substituted quinazolines as antitumor agents” (2014).

Assays:
Type in all cases: functional
M14 = assay: Growth inhibition of human M14 cells assessed as cell growth at 10^-8 M after 48 hrs by SRB assay; settings: M14, 48 h, read-out: Activity
[1] = Growth inhibition of human OVCAR3 cells assessed as cell growth at 10^-8 M after 48 hrs by SRB assay; settings: OVCAR-3, 48 h, read-out: Activity
HCT-116 = assay: Growth inhibition of human HCT116 cells assessed as cell growth at 10^-5 M after 48 hrs by SRB assay; settings: HCT-116, 48 h, read-out: Activity
SF-268 = assay: Growth inhibition of human SF268 cells assessed as cell growth at 10^-7 M after 48 hrs by SRB assay; settings: SF-268, 48 h, read-out: Activity
MDA-MB-231 = assay: Cytotoxicity against human MDA-MB-231 cells after 48 hrs by SRB assay; settings: MDA-MB-231, 48 h
Summary of the method: (§1)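 NCI 60-cell-line panel of human tumour lines from nine cancer types. Continuous 48 h exposure at five 10-fold dilutions from 10^-4 to 10^-8 M, with 5-FU as positive control. SRB protein stain read spectrophotometrically at time zero, untreated control and each concentration. GI50, TGI and LC50 were derived from the [(Ti−Tz)/(C−Tz)]×100 growth relations, and out-of-range values are given as > or < the tested limits.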

IGROV-1 = assay: Growth inhibition of human IGROV1 cells assessed as cell growth at 10^-7 M after 48 hrs by SRB assay; settings: IGROV-1, 48 h, read-out: Activity
[2] = Growth inhibition of human BT549 cells assessed as cell growth at 10^-7 M after 48 hrs by SRB assay; settings: BT-549, 48 h, read-out: Activity
Summary of the method: (§2)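 Five-dose NCI panel protocol. Each dose (10^-4 to 10^-8 M, 10-fold steps) was given as 48 h continuous exposure, and protein was measured by SRB staining. Percentage growth at each level is [(Ti−Tz)/(C−Tz)]×100, where Tz is time-zero absorbance and C is untreated control.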

[3] = Cytotoxicity against human OVCAR5 cells after 48 hrs by SRB assay; settings: OVCAR-5, 48 h; summary of the method: as §1
RPMI-8226 = assay: Growth inhibition of human RPMI8226 cells assessed as cell growth at 10^-7 M after 48 hrs by SRB assay; settings: RPMI-8226, 48 h, read-out: Activity
CAKI-1 = assay: Growth inhibition of human CAKI-1 cells assessed as cell growth at 10^-5 M after 48 hrs by SRB assay; settings: CAKI-1, 48 h, read-out: Activity; summary of the method: as §2
ACHN = assay: Cytotoxicity against human ACHN cells after 48 hrs by SRB assay; summary of the method: as §1
HT-29 = assay: Cytotoxicity against human HT-29 cells after 48 hrs by SRB assay; settings: HT-29, 48 h; summary of the method: as §1
HOP-92 = assay: Cytotoxicity against human HOP92 cells after 48 hrs by SRB assay; settings: HOP-92, 48 h; summary of the method: as §1
CCRF-CEM = assay: Cytotoxicity against human CCRF-CEM cells after 48 hrs by SRB assay; summary of the method: as §1
MDA-MB-468 = assay: Growth inhibition of human MDA-MB-468 cells assessed as cell growth at 10^-7 M after 48 hrs by SRB assay; settings: MDA-MB-468, 48 h, read-out: Activity
[4] = read-out: LC50 (the source's name)
[5] = read-out: pLC50 (the source's name) (converted)

Structure (SMILES): Cc1ccc(-c2nc3ccc(Cl)cc3c(=O)n2/N=C/c2ccccc2)cc1
- growth at 0.01 µM (M14): 95%
- growth at 0.01 µM [1]: 100%
- growth at 10 µM (HCT-116): 37%
- growth at 0.1 µM (SF-268): 88%
- GI50 (MDA-MB-231; read-out: GI50): 4.21 µM
- LC50 (MDA-MB-231; read-out: LC50): > 100 µM
- TGI (MDA-MB-231; read-out: TGI): > 100 µM
- GI50 (MDA-MB-231; read-out: pGI50 (converted)): 4.17 µM
- LC50 (MDA-MB-231; read-out: pLC50 (converted)): > 100 µM
- TGI (MDA-MB-231; read-out: pTGI): > 100 µM
- growth at 0.1 µM (IGROV-1): 78%
- growth at 0.1 µM [2]: 94%
- GI50 ([3]; read-out: GI50): > 100 µM
- CC50 [3, 4]: > 100 µM
- TGI ([3]; read-out: TGI): > 100 µM
- GI50 ([3]; read-out: pGI50 (converted)): > 100 µM
- CC50 [3, 5]: > 100 µM
- TGI ([3]; read-out: pTGI): > 100 µM
- growth at 0.1 µM (RPMI-8226): 94%
- growth at 10 µM (CAKI-1): 38%
- GI50 (ACHN; read-out: GI50): 0.627 µM
- CC50 (ACHN; [4]): > 100 µM
- TGI (ACHN; read-out: TGI): > 100 µM
- GI50 (ACHN; read-out: pGI50 (converted)): 0.631 µM
- CC50 (ACHN; [5]): > 100 µM
- TGI (ACHN; read-out: pTGI): > 100 µM
- GI50 (HT-29; read-out: GI50): 60.2 µM
- LC50 (HT-29; read-out: LC50): > 100 µM
- TGI (HT-29; read-out: TGI): > 100 µM
- GI50 (HT-29; read-out: pGI50 (converted)): 60.3 µM
- LC50 (HT-29; read-out: pLC50 (converted)): > 100 µM
- TGI (HT-29; read-out: pTGI): > 100 µM
- GI50 (HOP-92; read-out: GI50): 6.74 µM
- CC50 (HOP-92; [4]): > 100 µM
- TGI (HOP-92; read-out: TGI): > 100 µM
- GI50 (HOP-92; read-out: pGI50 (converted)): 6.76 µM
- CC50 (HOP-92; [5]): > 100 µM
- TGI (HOP-92; read-out: pTGI): > 100 µM
- GI50 (CCRF-CEM; read-out: GI50): > 100 µM
- CC50 (CCRF-CEM; [4]): > 100 µM
- TGI (CCRF-CEM; read-out: TGI): > 100 µM
- GI50 (CCRF-CEM; read-out: pGI50 (converted)): > 100 µM
- CC50 (CCRF-CEM; [5]): > 100 µM
- TGI (CCRF-CEM; read-out: pTGI): > 100 µM
- growth at 0.1 µM (MDA-MB-468): 93%
